# PMC8176898 (Journal of the American Chemical Society, 2021)
# Ends that are not written are not given here.
# T1: human Mint2-PTB-ARM (Mint2-PARM), PARMHis6, residues 364-570 (human, UniProt Q99767 364-570)
# T1 sequence (looked up): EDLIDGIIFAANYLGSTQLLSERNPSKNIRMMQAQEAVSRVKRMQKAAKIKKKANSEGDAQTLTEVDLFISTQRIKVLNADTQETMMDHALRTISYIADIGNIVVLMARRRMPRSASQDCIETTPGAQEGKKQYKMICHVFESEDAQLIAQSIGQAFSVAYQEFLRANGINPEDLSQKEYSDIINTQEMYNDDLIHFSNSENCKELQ
# T2: Mint2-PARM D462A (human, UniProt Q99767 364-570, D462A)
# T2 sequence (looked up): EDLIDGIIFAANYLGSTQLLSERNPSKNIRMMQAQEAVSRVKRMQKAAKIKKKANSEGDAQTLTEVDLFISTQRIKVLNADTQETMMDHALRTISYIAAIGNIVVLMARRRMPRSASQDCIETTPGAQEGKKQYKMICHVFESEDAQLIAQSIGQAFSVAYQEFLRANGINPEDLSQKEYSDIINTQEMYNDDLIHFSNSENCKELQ
# B1: Mint2-PARM F520A (domain or fragment, human, UniProt Q99767 364-570, looked up)
# chain: EDLIDGIIFAANYLGSTQLLSERNPSKNIRMMQAQEAVSRVKRMQKAAKIKKKANSEGDAQTLTEVDLFISTQRIKVLNADTQETMMDHALRTISYIADIGNIVVLMARRRMPRSASQDCIETTPGAQEGKKQYKMICHVFESEDAQLIAQSIGQAASVAYQEFLRANGINPEDLSQKEYSDIINTQEMYNDDLIHFSNSENCKELQ
# B2: Mint2-PARM L454A (domain or fragment, human, UniProt Q99767 364-570, looked up)
# chain: EDLIDGIIFAANYLGSTQLLSERNPSKNIRMMQAQEAVSRVKRMQKAAKIKKKANSEGDAQTLTEVDLFISTQRIKVLNADTQETMMDHAARTISYIADIGNIVVLMARRRMPRSASQDCIETTPGAQEGKKQYKMICHVFESEDAQLIAQSIGQAFSVAYQEFLRANGINPEDLSQKEYSDIINTQEMYNDDLIHFSNSENCKELQ
# B3: Mint2-PARM Y459A (domain or fragment, human, UniProt Q99767 364-570, looked up)
# chain: EDLIDGIIFAANYLGSTQLLSERNPSKNIRMMQAQEAVSRVKRMQKAAKIKKKANSEGDAQTLTEVDLFISTQRIKVLNADTQETMMDHALRTISAIADIGNIVVLMARRRMPRSASQDCIETTPGAQEGKKQYKMICHVFESEDAQLIAQSIGQAFSVAYQEFLRANGINPEDLSQKEYSDIINTQEMYNDDLIHFSNSENCKELQ
# B4: TAMRA-APP_(C-term) probe, (TAMRA)-NNG-QNGYENPTYKFFEQMQN (peptide)
# peptide: {TAMRA}-NNGQNGYENPTYKFFEQMQN
# B5: human Mint2-PARM Y459A/F520A (hMint2^Y459A/F520A) (domain or fragment, UniProt Q99767 364-570, looked up)
# chain: EDLIDGIIFAANYLGSTQLLSERNPSKNIRMMQAQEAVSRVKRMQKAAKIKKKANSEGDAQTLTEVDLFISTQRIKVLNADTQETMMDHALRTISAIADIGNIVVLMARRRMPRSASQDCIETTPGAQEGKKQYKMICHVFESEDAQLIAQSIGQAASVAYQEFLRANGINPEDLSQKEYSDIINTQEMYNDDLIHFSNSENCKELQ
# B6: semisynthetic Mint2-pPARMSS S458σ (domain or fragment, human, UniProt Q99767 364-570, looked up)
# chain: EDLIDGIIFAANYLGSTQLLSERNPSKNIRMMQAQEAVSRVKRMQKAAKIKKKANSEGDAQTLTEVDLFISTQRIKVLNADTQETMMDHALKTISYIADIGNIVVLMARRRMPRSASQDAIETTPGAQEGKKQYKMIAHVFESEDAQLIAQSIGQAFSVAYQEFLRANGINPEDLSQKEYSDIINTQEMYNDDLIHFSNSENAKELQ
# modifications: backbone amide-to-ester at S458 (α-hydroxy acid, S458σ)
# B7: semisynthetic Mint2-pPARMSS D462δ (domain or fragment, human, UniProt Q99767 364-570, looked up)
# chain: EDLIDGIIFAANYLGSTQLLSERNPSKNIRMMQAQEAVSRVKRMQKAAKIKKKANSEGDAQTLTEVDLFISTQRIKVLNADTQETMMDHALKTISYIADIGNIVVLMARRRMPRSASQDAIETTPGAQEGKKQYKMIAHVFESEDAQLIAQSIGQAFSVAYQEFLRANGINPEDLSQKEYSDIINTQEMYNDDLIHFSNSENAKELQ
# modifications: backbone amide-to-ester at D462 (α-hydroxy acid, D462δ)
# Tests used:
# [1] = system: Aβ42 levels, primary cortical neurons (APPswe/PS1ΔE9); experiment: Aβ42 ELISA of conditioned medium of APPswe/PS1ΔE9 neurons; format: cell-based, mouse; details: 24 h incubation
# [2] = system: primary cortical neurons (APPswe/PS1ΔE9); experiment: LDH release; details: after 24 h of treatment, TAT-14 10 μM; same conditioned medium as ELISA
# [3] = In vitro hepatic clearance, mouse liver microsomes; format: in vitro ADME
# [4] = In vitro human plasma stability; format: in vitro ADME
# Summary of the method: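 Test peptides incubated in human plasma at 37 °C for up to 24 h. At various time points, peptide was extracted and quantified by UPLC. A buffer-only control was run alongside. Mean ± SEM, n = 3.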
# primary neurons = experiment: Neuronal cell viability; details: colorimetric readout of metabolic activity
# [5] = biological target: B4; experiment: fluorescence polarisation
# [6] = biological target: T1, human Mint2-PTB-ARM (Mint2-PARM), …; experiment: fluorescence polarisation
# Mint2-PARM D462A = biological target: T2, Mint2-PARM D462A; experiment: fluorescence polarisation
molecule,measurement,setting,value
"C[C@H](NC(=O)Cc1cc(F)cc(F)c1)C(=O)NC(C(=O)OC(C)(C)C)c1ccccc1 (stereo partly drawn) [DAPT, N-[N-(3,5-difluorophenacetyl)-l-alanyl]-s-phenyl-glycine tert-butyl ester, reference compound]",reduction of Aβ42 levels (positive control),[1]; concentration not given,47%
same,LDH release relative to vehicle control (in words),[2],low LDH levels
NGYENPTYKFFE [APPWT peptide],microsomal CLint,[3],15.4 ± 2.5 µL/min/mg
same,half-life (T1/2) in human plasma,"[4]; 37 °C, up to 24 h, UPLC read-out, n = 3",< 30 min
same,half-life,[4]; human,26 min
cyclo(DLATEPAK(Dap)-14 (bicyclic or more) [MiniAp4-14],adverse effect on cell viability over the concentration curve (in words),primary neurons,no toxicity
same,reduction of Aβ42 levels relative to vehicle control,"[1]; 10 μM, vehicle 0.25% DMSO",did not affect Aβ42 production
B1,fold reduction in affinity relative to Mint2-PARM^WT,[5],45 fold
B2,fold reduction in affinity relative to Mint2-PARM^WT,[5],> 10 fold
B3,fold reduction in affinity relative to Mint2-PARM^WT,[5],> 10 fold
B4,binding result,[6],binds
same,binding result,Mint2-PARM D462A,binds
B5,fold decrease in affinity relative to wild-type Mint2-PARM,[5],72 fold
NGYENPTYKFFE [APPWT peptide (NGYENPTYKFFE; residues 755-766)],Ki,[6],4 ± 0.2 µM
"NGYENPTYKAFE (peptide, UniProt P05067 755-766, looked up) [APPWT peptide F764A]",fold decrease in affinity relative to the APPWT peptide,[6],14 fold
"NGYENPTYKWFE (peptide, UniProt P05067 755-766, looked up) [APPWT peptide F764W]",binding result,[6],binds
"NGYENPTYKFAE (peptide, UniProt P05067 755-766, looked up) [APPWT peptide F765A]",fold decrease in affinity relative to the APPWT peptide,[6],18 fold
"NGYENPTYKFWE (peptide, UniProt P05067 755-766, looked up) [APPWT peptide F765W]",binding result,[6],binds
"NGYEQPTYKFFE (peptide, UniProt P05067 755-766, looked up) [APPWT peptide N759Q]",Ki,[6],≥ 500 µM
"NGAENPTYKFFE (peptide, UniProt P05067 755-766, looked up) [APPWT peptide Y757A]",fold decrease in affinity relative to the APPWT peptide,[6],76 fold
"NGYENPTWKFFE (peptide, UniProt P05067 755-766, looked up) [APPWT peptide Y762W]",binding result,[6],binds
B6,fold reduction in affinity relative to wild type,[5],14 fold
B7,fold reduction in affinity relative to wild type,[5],25 fold
